# Measured values from PMC9037808 (RSC Advances, 2021).
# Read-outs that look alike come from different tables or passages of the source.
# How the values were obtained:
# Assay type in all cases: cell-based
# HeLa [1] = assay: MTT cytotoxicity assay, HeLa; settings: read-out: IC50, HeLa
# In short: (§1)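 Cells were grown at 37 °C in 5% CO2: HeLa and NRK-52E in DMEM, NCI-H520 in RPMI, each with 10% heat-inactivated FBS plus penicillin/streptomycin/amphotericin B. They were seeded at 10^4 cells/well in triplicate and left 24 h. Test compound (5–300 μM) was added for 24 h, then removed with a PBS wash. MTT was added for 3 h, formazan dissolved in DMSO, and A570 read. IC50 came from nonlinear regression of survival curves, shown as mean ± SE of triplicate independent analyses.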
# NCI-H520 [2] = assay: MTT cytotoxicity assay, NCI-H520; settings: read-out: IC50, NCI-H520
# In short: as §1
# NRK-52E = assay: MTT cytotoxicity assay, NRK-52E; settings: read-out: IC50, NRK-52E, 24 h treatment, normal rat kidney epithelial cell line
# In short: as §1
# NCI-H520 [3] = assay: Apoptosis, Muse Annexin V & Dead cell kit, NCI-H520; settings: IC50 dose; untreated 7.15%
# HeLa [4] = assay: Apoptosis, Muse Annexin V & Dead cell kit, HeLa; settings: IC50 dose (12.59 μM 4a, 11.26 μM 7b), 24 h; untreated 8.05%
# [5] = MTT, 24 h treatment, mean of three independent experiments
Compound,"IC50 (HeLa [1]; Homo sapiens, HeLa, 24 h) [µM]","IC50 (NCI-H520 [2]; Homo sapiens, NCI-H520, 24 h) [µM]",other results
"O=c1[nH]cc(F)c(=O)[nH]1 [5-Fluorouracil, reference compound]",55.7 ± 2.1,8.36 ± 0.45,–
"N.N.[Cl][Pt][Cl] [Cis-platin, reference compound]",–,–,IC50 (HeLa [1]; [5]): 7.75 ± 0.42 µM; IC50 (NCI-H520 [2]; [5]): 10.4 ± 1.35 µM; IC50 (NRK-52E): 12.9 ± 0.4 µM
"CCn1c2ccccc2c2cc(/C=C/C(=O)c3cc4ccccc4oc3=O)ccc21 [Compound 3a, (E)-3-(3-(9-Ethyl-9H-carbazol-3-yl)acryloyl)-2H-chromen-2-one]",132 ± 5.16,120 ± 3.78,–
"CCn1c2ccccc2c2cc(/C=C/C(=O)c3cc4cccc(OC)c4oc3=O)ccc21 [Compound 3b, (E)-3-(3-(9-Ethyl-9H-carbazol-3-yl)acryloyl)-8-methoxy-2H-chromen-2-one]",119 ± 6.88,103 ± 4.78,–
"CCn1c2ccccc2c2cc(/C=C/C(=O)c3cc4c(ccc5ccccc54)oc3=O)ccc21 [Compound 3c, (E)-2-(3-(9-Ethyl-9H-carbazol-3-yl)acryloyl)-3H-benzo[f]chromen-3-one]",142 ± 7.77,133 ± 4.75,–
"CCn1c2ccccc2c2cc(C3CC(c4cc5ccccc5oc4=O)=NN3C(N)=O)ccc21 (stereo not drawn) [Compound 4a, 5-(9-Ethyl-9H-carbazol-3-yl)-3-(2-oxo-2H-chromen-3-yl)-4,5-dihydro-1H-pyrazole-1-carboxamide]",12.59 ± 0.1,11.3 ± 0.45,"apoptotic cell death, NCI-H520 (NCI-H520 [3]): 18%; apoptotic cells, HeLa (HeLa [4]): 25.5%"
"CCn1c2ccccc2c2cc(C3CC(c4cc5cccc(OC)c5oc4=O)=NN3C(N)=O)ccc21 (stereo not drawn) [Compound 4b, 5-(9-Ethyl-9H-carbazol-3-yl)-3-(8-methoxy-2-oxo-2H-chromen-3-yl)-4,5-dihydro-1H-pyrazole-1-carboxamide]",29.8 ± 1.85,22.5 ± 2.15,–
"CCn1c2ccccc2c2cc(C3CC(c4cc5c(ccc6ccccc65)oc4=O)=NN3C(N)=O)ccc21 (stereo not drawn) [Compound 4c, 5-(9-Ethyl-9H-carbazol-3-yl)-3-(3-oxo-3H-benzo[f]chromen-2-yl)-4,5-dihydro-1H-pyrazole-1-carboxamide]",43.5 ± 1.02,55.6 ± 1.93,–
"CCn1c2ccccc2c2cc(C3CC(c4cc5ccccc5oc4=O)=NN3c3ccccc3)ccc21 (stereo not drawn) [Compound 5a, 3-(5-(9-Ethyl-9H-carbazol-3-yl)-1-phenyl-4,5-dihydro-1H-pyrazol-3-yl)-2H-chromen-2-one]",92.5 ± 4.25,81.2 ± 1.46,–
"CCn1c2ccccc2c2cc(C3CC(c4cc5cccc(OC)c5oc4=O)=NN3c3ccccc3)ccc21 (stereo not drawn) [Compound 5b, 3-(5-(9-Ethyl-9H-carbazol-3-yl)-1-phenyl-4,5-dihydro-1H-pyrazol-3-yl)-8-methoxy-2H-chromen-2-one]",39 ± 0.46,62.7 ± 1.63,–
"CCn1c2ccccc2c2cc(C3CC(c4cc5c(ccc6ccccc65)oc4=O)=NN3c3ccccc3)ccc21 (stereo not drawn) [Compound 5c, 2-(5-(9-Ethyl-9H-carbazol-3-yl)-1-phenyl-4,5-dihydro-1H-pyrazol-3-yl)-3H-benzo[f] chromen-3-one]",55 ± 0.96,83.6 ± 1.2,–
"CCn1c2ccccc2c2cc(C3CC(c4cc5ccccc5oc4=O)=NN3c3ccc(C)cc3)ccc21 (stereo not drawn) [Compound 6a, 3-(5-(9-Ethyl-9H-carbazol-3-yl)-1-(p-tolyl)-4,5-dihydro-1H-pyrazol-3-yl)-2H-chromen-2-one]",67 ± 1.87,38.3 ± 0.78,–
"CCn1c2ccccc2c2cc(C3CC(c4cc5cccc(OC)c5oc4=O)=NN3c3ccc(C)cc3)ccc21 (stereo not drawn) [Compound 6b, 3-(5-(9-Ethyl-9H-carbazol-3-yl)-1-(p-tolyl)-4,5-dihydro-1H-pyrazol-3-yl)-8-methoxy-2H-chromen-2-one]",30.8 ± 0.5,30 ± 0.33,–
"CCn1c2ccccc2c2cc(C3CC(c4cc5c(ccc6ccccc65)oc4=O)=NN3c3ccc(C)cc3)ccc21 (stereo not drawn) [Compound 6c, 2-(5-(9-Ethyl-9H-carbazol-3-yl)-1-(p-tolyl)-4,5-dihydro-1H-pyrazol-3-yl)-3H-benzo[f] chromen-3-one]",57.5 ± 1.32,61.7 ± 1.48,–
"CCn1c2ccccc2c2cc(C3CC(c4cc5ccccc5oc4=O)=NN3c3cccc(Cl)c3)ccc21 (stereo not drawn) [Compound 7a, 3-(1-(3-Chlorophenyl)-5-(9-ethyl-9H-carbazol-3-yl)-4,5-dihydro-1H-pyrazol-3-yl)-2H-chromen-2-one]",33.4 ± 0.64,14.3 ± 0.21,–
"CCn1c2ccccc2c2cc(C3CC(c4cc5cccc(OC)c5oc4=O)=NN3c3cccc(Cl)c3)ccc21 (stereo not drawn) [Compound 7b, 3-(1-(3-Chlorophenyl)-5-(9-ethyl-9H-carbazol-3-yl)-4,5-dihydro-1H-pyrazol-3-yl)-8-methoxy-2H-chromen-2-one]",11.4 ± 0.24,9.13 ± 0.08,"apoptotic cell death, NCI-H520 (NCI-H520 [3]): 16.10%; apoptotic cells, HeLa (HeLa [4]): 24%"
"CCn1c2ccccc2c2cc(C3CC(c4cc5c(ccc6ccccc65)oc4=O)=NN3c3cccc(Cl)c3)ccc21 (stereo not drawn) [Compound 7c, 2-(1-(3-Chlorophenyl)-5-(9-ethyl-9H-carbazol-3-yl)-4,5-dihydro-1H-pyrazol-3-yl)-3H-benzo[f]chromen-3-one]",29 ± 0.84,20.8 ± 0.27,–
"CCn1c2ccccc2c2cc(C3CC(c4cc5ccccc5oc4=O)=NN3C(C)=O)ccc21 (stereo not drawn) [Compound 8a, 3-(1-Acetyl-5-(9-ethyl-9H-carbazol-3-yl)-4,5-dihydro-1H-pyrazol-3-yl)-2H-chromen-2-one]",43.2 ± 0.52,62.5 ± 1.95,–
"CCn1c2ccccc2c2cc(C3CC(c4cc5cccc(OC)c5oc4=O)=NN3C(C)=O)ccc21 (stereo not drawn) [Compound 8b, 3-(1-Acetyl-5-(9-ethyl-9H-carbazol-3-yl)-4,5-dihydro-1H-pyrazol-3-yl)-8-methoxy-2H-chromen-2-one]",76.8 ± 1.45,54.7 ± 0.65,–
"CCn1c2ccccc2c2cc(C3CC(c4cc5c(ccc6ccccc65)oc4=O)=NN3C(C)=O)ccc21 (stereo not drawn) [Compound 8c, 2-(1-Acetyl-5-(9-ethyl-9H-carbazol-3-yl)-4,5-dihydro-1H-pyrazol-3-yl)-3H-benzo[f]chromen-3-one]",55.9 ± 1.3,77.61 ± 0.34,–
